Reference: ChEMBL document CHEMBL1122340, “11,12-secoprostaglandins. 6. Interphenylene analogues of acylhydroxyalkanoic acids and related compounds as renal vasodilators” (1983)

How the values were obtained:
Canis familiaris [1] = assay: Percentage change in renal resistance in anesthetized dogs; format: functional, Canis lupus familiaris
Outline: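 Anesthetized dogs, femoral artery and vein catheterized for BP and iv injection; at least 30 min recovery after surgery. Mean renal blood flow and mean arterial BP sampled at 1-min intervals over a 30-min control period, then 500 µg/kg given iv bolus in aqueous solution as Na salt, monitored 30 min more. Renal resistance = mean BP / mean RBF. Two dogs per compound; saline placebo in three dogs.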

Canis familiaris [2] = assay: Mean arterial blood pressure in conscious dog at 3-4 h after 5 mg/kg (po) compound administration; format: functional, Canis lupus familiaris
Outline: (§1)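 Conscious dogs, 3 per group. Dose 5 mg/kg given orally in a gelatin capsule; lactose capsule as placebo. Renal blood flow (flow meters), arterial pressure (transducer) and heart rate recorded digitally every 2 min through a 30-min predrug control period and 5 h postdose. Readings averaged for the control period and for each posttreatment hour; means ± SE.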

Canis familiaris [3] = assay: Mean arterial blood pressure in conscious dog at 1-2 hr after 5 mg/kg (po) compound administration; format: functional, Canis lupus familiaris; outline: as §1
Canis familiaris [4] = assay: Mean heart rate in conscious dog at 2-3 hr after 5 mg/kg (po) compound administration; format: functional, Canis lupus familiaris; outline: as §1
Canis familiaris [5] = assay: Mean renal blood flow in (RBF) conscious dog at 3-4 hr after 5 mg/kg (po); format: functional, Canis lupus familiaris, Kidney; outline: as §1
Canis familiaris [6] = assay: Mean heart rate in conscious dog at 1-2 hr after 5 mg/kg (po) compound administration; format: functional, Canis lupus familiaris; outline: as §1
Canis familiaris [7] = assay: Mean heart rate in conscious dog at 0-1 hr after 5 mg/kg (po) compound administration; format: functional, Canis lupus familiaris; outline: as §1
Canis familiaris [8] = assay: Mean renal blood flow (RBF) in conscious dog at 2-3 hr after 5 mg/kg (po); format: functional, Canis lupus familiaris, Kidney; outline: as §1
Canis familiaris [9] = assay: Mean renal blood (RBF) flow in conscious dog at 0-1 hr after 5 mg/kg (po); format: functional, Canis lupus familiaris, Kidney; outline: as §1
Canis familiaris [10] = assay: Mean arterial blood pressure in conscious dog at 0-1 hr after 5 mg/kg (po) compound administration; format: functional, Canis lupus familiaris; outline: as §1
Canis familiaris [11] = assay: Mean arterial blood pressure in conscious dog at 2-3 h after 5 mg/kg (po) compound administration; format: functional, Canis lupus familiaris; outline: as §1
Canis familiaris [12] = assay: Mean arterial blood pressure in conscious dog at 4-5 h after 5 mg/kg (po) compound administration; format: functional, Canis lupus familiaris; outline: as §1
Canis familiaris [13] = assay: Mean heart rate in conscious dog at 4-5 hr after 5 mg/kg (po) compound administration; format: functional, Canis lupus familiaris; outline: as §1
Canis familiaris [14] = assay: Mean renal blood flow (RBF) in conscious dog at 1-2h after 5 mg/kg (po); format: functional, Canis lupus familiaris, Kidney; outline: as §1
Canis familiaris [15] = assay: Mean renal blood flow (RBF) in conscious dog at 4-5 hr after 5 mg/kg (po); format: functional, Canis lupus familiaris, Kidney; outline: as §1
Canis familiaris [16] = assay: Mean heart rate in conscious dog at 3-4 h after 5 mg/kg (po) compound administration; format: functional, Canis lupus familiaris; outline: as §1

`CCCCCC(O)CCCC(CCCc1cccc(C(=O)O)c1)C(C)=O` (stereo unspecified) was tested. Which Change (Canis familiaris [1]) did it give?
Its Change is -20%.

`CCCCCC(O)CCCN(CCCc1ccc(C(=O)O)cc1)S(C)(=O)=O` (stereo unspecified) was tested. Which Change (Canis familiaris [1]) did it give?
The Change was 5%.

Which MABP (Canis familiaris [2]) does the source give for `CCCCCC(O)CCCC(CCCc1ccc(C(=O)O)cc1)C(C)=O` (stereo unspecified) here?
Its MABP is 95 mmHg.

And the MABP (Canis familiaris [3])?
The MABP was 106 mmHg.

And the HR (Canis familiaris [4])?
Its HR is 74 beats min-1.

And the RBF (Canis familiaris [5])?
The RBF was 139 mL/min.

What about the HR (Canis familiaris [6]) of the same compound?
Its HR is 73 beats min-1.

What about the HR (Canis familiaris [7]) of the same compound?
Its HR is 74 beats min-1.

And the RBF (Canis familiaris [8])?
The RBF was 173 mL/min.

What about the RBF (Canis familiaris [9]) of the same compound?
The RBF was 137 mL/min.

What about the MABP (Canis familiaris [10]) of the same compound?
The MABP was 116 mmHg.

What about the MABP (Canis familiaris [11]) of the same compound?
Its MABP is 97 mmHg.

What about the MABP (Canis familiaris [12]) of the same compound?
The MABP was 106 mmHg.

What about the Change (Canis familiaris [1]) of the same compound?
The Change was -47%.

What about the HR (Canis familiaris [13]) of the same compound?
Its HR is 68 beats min-1.

And the RBF (Canis familiaris [14])?
Its RBF is 194 mL/min.

And the RBF (Canis familiaris [15])?
Its RBF is 124 mL/min.

What about the HR (Canis familiaris [16]) of the same compound?
The HR was 64 beats min-1.

How did the Change (Canis familiaris [1]) turn out when `CCCCCC(O)CCCC(Cc1ccc(CCC(=O)O)cc1)C(C)=O` (stereo unspecified) was run?
Its Change is 13%.

`CC(=O)C(CCCc1ccc(C(=O)O)cc1)CCCC1(O)CCCCC1` (stereo unspecified) was tested. Which Change (Canis familiaris [1]) did it give?
The Change was -42%.

How did the Change (Canis familiaris [1]) turn out when `CS(=O)(=O)N(CCCc1ccc(C(=O)O)cc1)CCCC1(O)CCCCC1` was run?
The Change was -7%.

How did the Change (Canis familiaris [1]) turn out when `CS(=O)(=O)N(CC#CC1(O)CCCCC1)CCCc1ccc(C(=O)O)cc1` was run?
The Change was -10%.

Which Change (Canis familiaris [1]) does the source give for `CCCCCC(O)CCCC(CCCc1ccc(C(=O)O)cc1)C(C)O` (stereo unspecified) here?
Its Change is -19%.

For `CCCCCC(O)CCCC(CCCCc1ccccc1C(=O)O)C(C)=O` (stereo unspecified), which Change (Canis familiaris [1]) is on record?
The Change was 19%.

Which Change (Canis familiaris [1]) does the source give for `CCCOCC(O)CCCC(CCCc1ccc(C(=O)O)cc1)C(C)=O` (stereo unspecified) here?
Its Change is -43%.

Which Change (Canis familiaris [1]) does the source give for `CCCCCC(O)CCCC(CCCCc1ccc(C(=O)O)cc1)C(C)=O` (stereo unspecified) here?
Its Change is 18%.
